SKN-1 block – inhibitors of C. elegans SKN-1; C. elegans VP596 Pgst-4::GFP/RFP ratio, acrylamide-induced, 24 h; inhibition, % at 21.8 µM; 360,000 compounds, 0.49% hits; AID 624304;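 active = interference check ratio from 0.5 to 1.5 plus GFP to RFP signal ratio inhibition reaching or exceeding a fixed threshold, cut at about 30% in these data, passing the limit was not always enough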
bovine MsrA act – bovine methionine sulfoxide reductase A activation | purified bovine MsrA, absorbance read-out | activation, % at 10.6 µM | 360,000 compounds, 0.3% hits; in the data active = activation above about 7.5%;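 note: 0% = vehicle and 100% = reference activator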
MT1-MMP act inh – blocks activation of human MT1-MMP. P50281. HT1080 RFP-PRO-GFP cells, GFP/RFP ratio fluorescence, overnight; percent of plate control window, DMSO zero. GFP/RFP ratio change, % at 20 µM. 360,000 compounds, 0.061% hits;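 active = GFP/RFP ratio change of at least 30% with cell ATP level not reduced by more than half and red fluorescence within 50% of control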
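Compound: 20 µM single dose, 1% DMSO / System: HT1080 RFP-PRO-GFP cells / Controls: DMSO and RFP-L50D-GFP cell wells / Read-out basis: GFP/RFP fluorescence ratio / Schedule: overnight compound exposure at 37 °C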
DAGLB inhibitor – blocks human DAGLB lipase activity; Q8NCG7; HEK293T DAGLB membrane lysate, EnzChek fluorogenic substrate; inhibition, % at 5.17 µM; 340,000 compounds, 0.059% hits; in the data active = inhibition above about 34%;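 note: 0% = enzyme with vehicle and 100% = wells lacking enzyme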
Target sequence (Q8NCG7 whole entry, looked up): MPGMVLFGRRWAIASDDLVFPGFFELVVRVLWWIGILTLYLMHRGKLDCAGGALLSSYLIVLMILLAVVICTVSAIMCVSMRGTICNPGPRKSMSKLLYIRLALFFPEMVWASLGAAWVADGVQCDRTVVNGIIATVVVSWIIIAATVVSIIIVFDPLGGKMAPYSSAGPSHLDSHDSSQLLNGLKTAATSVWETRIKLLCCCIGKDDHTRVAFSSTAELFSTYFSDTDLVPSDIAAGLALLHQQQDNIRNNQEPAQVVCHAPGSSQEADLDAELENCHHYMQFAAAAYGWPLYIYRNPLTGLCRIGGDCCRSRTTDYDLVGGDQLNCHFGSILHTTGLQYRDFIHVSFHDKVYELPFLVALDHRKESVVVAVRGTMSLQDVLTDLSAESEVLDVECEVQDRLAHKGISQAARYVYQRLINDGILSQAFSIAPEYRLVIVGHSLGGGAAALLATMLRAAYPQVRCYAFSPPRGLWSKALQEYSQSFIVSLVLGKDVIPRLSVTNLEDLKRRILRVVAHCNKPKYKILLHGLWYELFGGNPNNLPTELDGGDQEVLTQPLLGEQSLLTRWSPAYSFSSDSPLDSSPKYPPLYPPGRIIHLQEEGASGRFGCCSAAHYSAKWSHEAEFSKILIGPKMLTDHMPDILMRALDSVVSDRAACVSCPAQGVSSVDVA
MsrA inhibitor – inhibits bovine methionine sulfoxide reductase A | inhibition, % at 15.5 µM | 360,000 compounds, 0.75% hits | AID 651718 | purified bovine MsrA, absorbance read-out; in the data active = inhibition above about 4.5%;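 note: 0% = vehicle wells with enzyme and 100% = reference inhibitor wells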
beta cell repl – induces beta-cell replication in MIN6 cells | proliferation, % at 10 µM | 330,000 compounds, 0.29% hits | MIN6 cells proliferation, ATPlite luminescence, 48 h; cells starved in 0.2% serum; 100% = growth in 10% serum;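 active = compounds whose signal lies at least 3.5 SD above the mean of all wells on their plate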;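 note: 0% = DMSO-treated cells in low-serum medium and 100% = 10% serum control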
MsrA act confirm – confirmation of bovine methionine sulfoxide reductase A activators. shares compounds with bovine MsrA act. purified bovine MsrA, absorbance read-out. activation, % at 10.6 µM. 1,000 compounds, 12% hits; in the data active = activation above about 4%;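 note: enzyme coupled to thioredoxin and thioredoxin reductase with NADPH; 0% = vehicle wells and 100% = reference activator wells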
An asterisk follows results filed as active; / = not tested or not shown. An excerpt weighted towards active compounds, which were near 1.8% of everything screened.

SMILES | SKN-1 block | bovine MsrA act | MT1-MMP act inh | DAGLB inhibitor | MsrA inhibitor | beta cell repl | MsrA act confirm
Cc1c(CC(=O)NCC(=O)NCC(=O)O)c(=O)oc2cc3c(cc12)CCC(C)(C)O3 | 19 | -2 | 9 | -2 | 3 | 0 | /
CCN(CC)CCCNC(=O)c1csc(Nc2cccc3ccccc23)n1 | -1 | 8.1* | -3 | 0 | -1 | -3 | -2
S=c1[nH]cnc2sc(-c3ccccc3)cc12 | 0 | 8.2* | -5 | -2 | 2 | -4 | 0
CC(=O)C1=C(C)N(Cc2ccc(Br)cc2)C(=S)NC1c1cccc(Br)c1 (stereo not drawn) | / | / | / | / | 1 | / | /
CCC(=O)N1CCc2cc(Br)cc(S(=O)(=O)CCC(=O)NCc3ccco3)c21 | -24 | 14* | -2 | 0 | / | 4 | 0
CCOC(=O)c1ccc(-n2ccnc2)c(NC(=O)c2ccc(Cl)cc2)c1 | 6 | 8.1* | 0 | -1 | -1 | 0 | 1
O=C(COC(=O)c1ccc([N+](=O)[O-])s1)NCc1ccc(F)cc1 | 2 | 26* | -1 | 2 | 0 | -3 | 22*
CC(=O)c1ccc(Nc2ccc(-c3ccccc3C)nn2)cc1 | 6 | -14 | 1 | -3 | 2 | -3 | /
Cc1ccc(CSc2ncnc3ccccc23)cc1 | 12 | -9 | -6 | -4 | 1 | 3 | /
CCN1/C(=C/c2ccc3cc(C)ccc3[n+]2CC)Sc2cc(C)ccc21 | 56 | 1 | -23 | -12 | 0 | / | /
CC1CC(C)CN(CCCNC(=O)CCNC(=O)Cn2ccc3ccccc3c2=O)C1 (stereo not drawn) | 24 | 7.7* | 3 | 3 | 0 | -1 | 0
O=C(NCc1ccco1)C(=O)NN=Cc1ccccc1O | / | / | / | / | 2 | / | /
Cc1ccccc1OCCN1C(=O)C(=O)c2cccc(C)c21 | 9 | 0 | -2 | 9 | 0 | 0 | /
O=C1CN(C(=O)COC(=O)c2ccc([N+](=O)[O-])s2)c2ccccc2N1 | 9 | 41* | 7 | 3 | / | -4 | 21*
CC(C)NS(=O)(=O)c1ccc(NC(=O)C(C)Oc2ccc(C(=O)c3ccccc3)cc2)cc1 (stereo not drawn) | 11 | 8.5* | -2 | -1 | -1 | -2 | -4
COC(=O)C1=C(C)N(Cc2cccc(C(F)(F)F)c2)C(=NCc2ccc3c(c2)OCO3)NC1c1cccc(Cl)c1 (stereo not drawn) | / | / | / | / | 0 | / | /
O=c1ccn(C2CC(O)C(COC(c3ccccc3)(c3ccccc3)c3ccccc3)O2)c(=O)[nH]1 (stereo not drawn) | / | / | / | / | 2 | / | /
O=C1/C(=C/c2ccc(O)cc2)SC(=S)N1CC1CCCO1 (stereo not drawn) | -7 | 11* | -22 | -7 | 2 | -3 | -1
COc1cc(/C(C)=N/NC(=O)c2ccc(CSc3nncn3C)cc2)cc(OC)c1OC | -4 | 3 | 0 | 3 | 1 | -2 | /
COc1ccc(O)c(C2=Nc3ccccc3N=C(c3ccccc3)C2)c1 | 8 | -4 | 6 | -4 | 0 | -6 | /
CC(=O)Nc1ccc(NC(=O)CC(C)n2ccnc2)cc1 (stereo not drawn) | -3 | 8.5* | 1 | -1 | 0 | 4 | 0
O=C1c2ccccc2C(=O)c2[nH]cnc21 | 7 | 12* | 6 | -1 | 0 | / | 6.7*
COC(=O)C1=C(C)N(C)C(=NCc2cc(OC)c(OC)c(OC)c2)NC1c1ccc(Cl)cc1 (stereo not drawn) | / | / | / | / | 1 | / | /
CC(C)c1cc(C(=O)N/N=C/C=C/c2ccccc2)n[nH]1 | 3 | -5 | 5 | 1 | 2 | -2 | /
Cn1c(=O)c2c(nc(NCCCO)n2Cc2cccc(C(F)(F)F)c2)n(C)c1=O | -3 | 8.3* | -6 | 0 | 1 | -3 | 0
SMILES | SKN-1 block | bovine MsrA act | MT1-MMP act inh | DAGLB inhibitor | MsrA inhibitor | beta cell repl | MsrA act confirm
O=C(c1cc(Cl)c(=O)n(Cc2ccccc2)c1)N1CCOCC1 | -15 | 9.2* | -5 | -2 | -1 | 1 | -1
CCCCCCCCN1C(=O)[C@@H](CC(=O)N2CCN(C(=O)c3ccco3)CC2)C[C@@]2(C(=O)OC)C1=C[C@H](C1CCCC1)O[C@@H]2C | / | / | / | / | 0 | / | /
C[C@H](CO)N1C[C@H](C)[C@@H](CN(C)C(=O)C2CC2)OCc2cn(nn2)CCCC1=O | / | / | / | / | 0 | / | /
CCc1ccc(C2CC(c3ccccc3Cl)Nc3nc(N)nn32)cc1 (stereo not drawn) | 10 | 9.4* | 2 | 6 | 1 | 3 | -1
Cc1ccccc1C1=CC(=O)CC(C)(C)C1=O | / | / | / | / | 0 | / | /
COc1ccc(/C=N/NC2=NS(=O)(=O)c3ccccc32)cc1 | 4 | -5 | 1 | 0 | 4 | -1 | /
O=C(CCCc1ccccc1)NCCC1=CCCCC1 | -14 | 8.5* | 3 | -4 | 1 | 0 | -2
COc1ccc(CC(=O)N2CCCc3ccccc32)cc1OC | 11 | 9.6* | 2 | 0 | -1 | -3 | -3
C/C(=N\NC(=O)C(=O)Nc1cccc(Cl)c1C)c1ccncc1 | 10 | -3 | -1 | 0 | 0 | 0 | /
CC(Oc1ccccc1Cl)C(=O)N1CCOCC1 (stereo not drawn) | -5 | 11* | -4 | -3 | 0 | 0 | -2
CCOc1ccc(C(=O)NCC(=O)Nc2ncccc2C)cc1OCC | -17 | 0 | -2 | -1 | 1 | 1 | /
C=CCOc1ccc(Oc2cc(C)nc(SC)n2)nn1 | 8 | 13* | -2 | -2 | 0 | -1 | -3
O=C(COC(=O)c1c[nH]c2ccccc12)NC1CCCC1 | -9 | 22* | -4 | 3 | -1 | 0 | -2
CCCC(=O)NC1=C(Cl)C(=O)c2ccccc2C1=O | -3 | 9.2* | -40 | 0 | 1 | / | 1
CN(C)CCCNC(=O)c1ccc(-c2nc(-c3ccc(Cl)cc3)cs2)cc1 | 15 | 8.3* | -10 | 2 | 1 | -6 | -2
CC1(C)Cc2c(sc(NC(=O)COc3ccc(Cl)cc3)c2C(N)=O)C(C)(C)N1 | 4 | 12* | 8 | 1 | -1 | -6 | -1
COC(=O)C1=C(C)N(C)C(=NCc2ccc(C(F)(F)F)cc2)NC1c1ccc(F)cc1 (stereo not drawn) | / | / | / | / | -1 | / | /
CC1CC(=O)C2=C(C1)Nc1ccccc1N(C(=O)COc1ccccc1)C2c1ccco1 (stereo not drawn) | 12 | -8 | -2 | -2 | 3 | 6 | /
Cc1ccccc1-n1ncc2c1CC(C)(C)CC2NC(=O)C1=CC(=O)CC(C)(C)O1 (stereo not drawn) | 5 | -2 | -3 | 1 | 0 | -5 | /
CC1CCc2sc3nc(NCc4ccco4)n4ncnc4c3c2C1 (stereo not drawn) | -10 | -5 | 2 | -7 | 1 | -4 | /
CSc1nc2ncnc(N)c2[nH]1 | 10 | -2 | 2 | / | -1 | 0 | /

Bioassay records from PubChem BioAssay.
